{"source": "paper PMC6136146", "about": "(Clinical genitourinary cancer, 2018)", "key": {"mCRPC": {"system": "mCRPC", "details": "no different between the 2 arms; cited from earlier work"}, "DU145 cells": {"system": "DU145 cells", "details": "cited from earlier work"}, "[1]": {"system": "patients with metastatic castrate-resistant prostate cancer (mCRPC)", "test": "Phase I dose escalation: dose-limiting toxicity, MTD and toxicities", "type": "in vivo, human"}, "PC3 cells": {"system": "PC3 cells", "details": "cited from earlier work"}, "sst5": {"system": "sst5", "details": "extremely high affinity compared to octreotide; cited from earlier work"}, "sst2": {"system": "sst2", "details": "extremely high affinity compared to octreotide; cited from earlier work"}, "sst3": {"system": "sst3", "details": "extremely high affinity compared to octreotide; cited from earlier work"}, "sst1": {"system": "sst1", "details": "extremely high affinity compared to octreotide; cited from earlier work"}, "[2]": {"test": "Pasireotide pharmacokinetics, radioimmunoassay with I-125-pasireotide", "type": "in vivo, human", "details": "intramuscular every 28 days", "procedure,_shortened": "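Competitive radioimmunoassay on patient samples: samples or standards incubated with I-125-pasireotide tracer and antiserum; immune complexes captured on anti-rabbit-coated magnetic beads, unbound fraction washed away, bound radioactivity read in gamma counter. Dosing: long-acting IM injection every 28 days at 40, 60 or 80 mg, with docetaxel 75 mg/m2 IV every 21 days and prednisone 5 mg orally twice daily.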"}, "[3]": {"test": "Docetaxel pharmacokinetics", "type": "in vivo, human", "details": "docetaxel 75 mg/m2 intravenously, coadministration of SOM230; single-agent docetaxel PK not done"}, "[4]": {"details": "60 mg dose level, 12 patients evaluated, number of patients"}}, "note": "“Also recorded” adds a separate entry of the source. Numbered stars: 1 amine (or outer) side, 2 acyl side, 3 side chain; on linkers, the order of the positions; unused ones are H or OH. Square brackets hold non-standard residues; d marks the D form. Side chains are listed from the residue outwards. Peptide text beside a SMILES is read from it. * marks the point of attachment. Ethylenediamine = C(CN[*:2])N[*:1]; Hyp = O=C(O)[C@@H]1C[C@@H](O)CN1; Phg = N[C@H](C(=O)O)c1ccccc1; CO = O=C([*:1])[*:2]; Bn = c1ccc(C*)cc1"}
{"smiles": "C[C@]12CC[C@@H]3c4ccc(OC(=O)N(CCCl)CCCl)cc4CC[C@H]3[C@@H]1CC[C@@H]2O", "note": "[estramustine]", "values": [{"measurement": "Median OS", "setting": "mCRPC", "value": 18, "unit": "months"}]}
{"smiles": "NCCCC[C@@H]1NC(=O)[C@@H](Cc2c[nH]c3ccccc23)NC(=O)[C@H](c2ccccc2)NC(=O)[C@@H]2C[C@@H](OC(=O)NCCN)CN2C(=O)[C@H](Cc2ccccc2)NC(=O)[C@H](Cc2ccc(OCc3ccccc3)cc2)NC1=O", "note": "[Pasireotide] (cyclo([Hyp]([CO-Ethylenediamine])[Phg][dW]KY(Bn)F))", "values": [{"measurement": "Growth factors in DU145 cells", "setting": "DU145 cells", "value": "decreased transforming growth factor-β and basic fibroblast growth factor"}, {"measurement": "Dehydration, Grade 1", "setting": "[1]; [4]", "value": 0, "unit": "n"}, {"measurement": "Dehydration, Grade 2", "setting": "[1]; [4]", "value": 0, "unit": "n"}, {"measurement": "Dehydration, Grade 3", "setting": "[1]; [4]", "value": 1, "unit": "n"}, {"measurement": "Dehydration, Grade 4", "setting": "[1]; [4]", "value": 0, "unit": "n"}, {"measurement": "Diarrhea, Grade 1", "setting": "[1]; [4]", "value": 2, "unit": "n"}, {"measurement": "Diarrhea, Grade 2", "setting": "[1]; [4]", "value": 1, "unit": "n"}, {"measurement": "Diarrhea, Grade 3", "setting": "[1]; [4]", "value": 0, "unit": "n"}, {"measurement": "Diarrhea, Grade 4", "setting": "[1]; [4]", "value": 0, "unit": "n"}, {"measurement": "Dry Mouth, Grade 1", "setting": "[1]; [4]", "value": 1, "unit": "n"}, {"measurement": "Dry Mouth, Grade 2", "setting": "[1]; [4]", "value": 0, "unit": "n"}, {"measurement": "Dry Mouth, Grade 3", "setting": "[1]; [4]", "value": 0, "unit": "n"}, {"measurement": "Dry Mouth, Grade 4", "setting": "[1]; [4]", "value": 0, "unit": "n"}, {"measurement": "Electrocardiogram QT Corrected Interval Prolong, Grade 1", "setting": "[1]; [4]", "value": 0, "unit": "n"}, {"measurement": "Electrocardiogram QT Corrected Interval Prolong, Grade 2", "setting": "[1]; [4]", "value": 1, "unit": "n"}, {"measurement": "Electrocardiogram QT Corrected Interval Prolong, Grade 3", "setting": "[1]; [4]", "value": 0, "unit": "n"}, {"measurement": "Electrocardiogram QT Corrected Interval Prolong, Grade 4", "setting": "[1]; [4]", "value": 0, "unit": "n"}, {"measurement": "Hyperglycemia, Grade 1", "setting": "[1]; [4]", "value": 0, "unit": "n"}, {"measurement": "Hyperglycemia, Grade 2", "setting": "[1]; [4]", "value": 0, "unit": "n"}, {"measurement": "Hyperglycemia, Grade 3", "setting": "[1]; [4]", "value": 3, "unit": "n"}, {"measurement": "Hyperglycemia, Grade 4", "setting": "[1]; [4]", "value": 0, "unit": "n"}, {"measurement": "Hyperkalemia, Grade 1", "setting": "[1]; [4]", "value": 0, "unit": "n"}, {"measurement": "Hyperkalemia, Grade 2", "setting": "[1]; [4]", "value": 1, "unit": "n"}, {"measurement": "Hyperkalemia, Grade 3", "setting": "[1]; [4]", "value": 0, "unit": "n"}, {"measurement": "Hyperkalemia, Grade 4", "setting": "[1]; [4]", "value": 0, "unit": "n"}, {"measurement": "Hypertension, Grade 1", "setting": "[1]; [4]", "value": 0, "unit": "n"}, {"measurement": "Hypertension, Grade 2", "setting": "[1]; [4]", "value": 0, "unit": "n"}, {"measurement": "Hypertension, Grade 3", "setting": "[1]; [4]", "value": 2, "unit": "n"}, {"measurement": "Hypertension, Grade 4", "setting": "[1]; [4]", "value": 0, "unit": "n"}, {"measurement": "Hyponatremia, Grade 1", "setting": "[1]; [4]", "value": 0, "unit": "n"}, {"measurement": "Hyponatremia, Grade 2", "setting": "[1]; [4]", "value": 0, "unit": "n"}, {"measurement": "Hyponatremia, Grade 3", "setting": "[1]; [4]", "value": 1, "unit": "n"}, {"measurement": "Hyponatremia, Grade 4", "setting": "[1]; [4]", "value": 0, "unit": "n"}, {"measurement": "Hypophosphatemia, Grade 1", "setting": "[1]; [4]", "value": 0, "unit": "n"}, {"measurement": "Hypophosphatemia, Grade 2", "setting": "[1]; [4]", "value": 0, "unit": "n"}, {"measurement": "Hypophosphatemia, Grade 3", "setting": "[1]; [4]", "value": 3, "unit": "n"}, {"measurement": "Hypophosphatemia, Grade 4", "setting": "[1]; [4]", "value": 0, "unit": "n"}, {"measurement": "Hypotension, Grade 1", "setting": "[1]; [4]", "value": 0, "unit": "n"}, {"measurement": "Hypotension, Grade 2", "setting": "[1]; [4]", "value": 0, "unit": "n"}, {"measurement": "Hypotension, Grade 3", "setting": "[1]; [4]", "value": 1, "unit": "n"}, {"measurement": "Hypotension, Grade 4", "setting": "[1]; [4]", "value": 0, "unit": "n"}, {"measurement": "Injection Site Reaction, Grade 1", "setting": "[1]; [4]", "value": 1, "unit": "n"}, {"measurement": "Injection Site Reaction, Grade 2", "setting": "[1]; [4]", "value": 0, "unit": "n"}, {"measurement": "Injection Site Reaction, Grade 3", "setting": "[1]; [4]", "value": 0, "unit": "n"}, {"measurement": "Injection Site Reaction, Grade 4", "setting": "[1]; [4]", "value": 0, "unit": "n"}, {"measurement": "Rash Acneiform, Grade 1", "setting": "[1]; [4]", "value": 1, "unit": "n"}, {"measurement": "Rash Acneiform, Grade 2", "setting": "[1]; [4]", "value": 0, "unit": "n"}, {"measurement": "Rash Acneiform, Grade 3", "setting": "[1]; [4]", "value": 0, "unit": "n"}, {"measurement": "Rash Acneiform, Grade 4", "setting": "[1]; [4]", "value": 0, "unit": "n"}, {"measurement": "Urinary Frequency, Grade 1", "setting": "[1]; [4]", "value": 1, "unit": "n"}, {"measurement": "Urinary Frequency, Grade 2", "setting": "[1]; [4]", "value": 0, "unit": "n"}, {"measurement": "Urinary Frequency, Grade 3", "setting": "[1]; [4]", "value": 0, "unit": "n"}, {"measurement": "Urinary Frequency, Grade 4", "setting": "[1]; [4]", "value": 0, "unit": "n"}, {"measurement": "Grade 4 or 5 toxicities", "setting": "[1]; 60 mg dose, twelve patients evaluated", "value": "None of the patients experienced Grade 4 or 5 toxicities"}, {"measurement": "Dose-limiting toxicities observed", "setting": "[1]; 80-mg dose level of pasireotide", "value": "Grade 4 hyperglycemia unresponsive to therapy and Grade 4 neutropenia lasting for > 7 days in 1 patient each; also recorded: One patient had Grade 4 amylase elevation and the other had Grade 3 hyperglycemia requiring hospitalization"}, {"measurement": "Hospitalizations because of hyperglycemia probably or definitely related to SOM230", "setting": "[1]; in vivo", "value": "Three"}, {"measurement": "Growth factor secretion in PC3 cells", "setting": "PC3 cells", "value": "reduced secretion of stem cell factor and platelet-derived growth factor"}, {"measurement": "Binding to sst5", "setting": "sst5", "value": "binds"}, {"measurement": "Binding to sst2", "setting": "sst2", "value": "binds"}, {"measurement": "Binding to sst3", "setting": "sst3", "value": "binds"}, {"measurement": "Binding to sst1", "setting": "sst1", "value": "binds"}, {"measurement": "Steady state established in most patients", "setting": "[2]", "value": "≤ 57", "unit": "days"}]}
{"smiles": "CC(=O)O[C@@]12CO[C@@H]1C[C@H](O)[C@@]1(C)C(=O)[C@H](O)C3=C(C)[C@@H](OC(=O)[C@H](O)[C@@H](NC(=O)OC(C)(C)C)c4ccccc4)C[C@@](O)([C@@H](OC(=O)c4ccccc4)[C@H]21)C3(C)C", "note": "[Docetaxel]", "values": [{"measurement": "Docetaxel clearance compared with the data reported in the literature", "setting": "[3]", "value": "3- to 4 fold higher"}]}
